Laboratory results published in ChEMBL document CHEMBL1153963, “Phenanthrene-based tylophorine-1 (PBT-1) inhibits lung cancer cell growth through the Akt and NF-kappaB pathways” (J Med Chem, 2009).
Activity calls are given as the source filed them. The calls are words filed in the database; no cut-off is given here.

What was measured:
[1] = Cell cycle arrest in human CL1-0 cells assessed as accumulation at G2/M phase after 12 hrs by flow cytometry; assay type: functional, cell-based
Method in brief: (§1)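 CL1-0 cells seeded at 2×10^5 per 60 mm dish, incubated 24 h, then exposed to various drug concentrations for 2, 6, 12, 16 or 24 h. Harvested cells fixed in cold 70% ethanol at 4 °C for 16 h, treated with RNase A (20 µg/mL, 37 °C, 30 min), stained with propidium iodide (50 µg/mL, 4 °C, 30 min), analysed at once by flow cytometry for phase distribution.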

[2] = Cell cycle arrest in human CL1-0 cells assessed as accumulation at G2/M phase after 16 hrs by flow cytometry; assay type: functional, cell-based; method in brief: as §1
[3] = Cell cycle arrest in human CL1-0 cells assessed as accumulation at G2/M phase after 24 hrs by flow cytometry; assay type: functional, cell-based; method in brief: as §1
CL1-0 [4] = assay: Decrease in COX2 protein level in TNF-alpha-stimulated human CL1-0 cells by Western blot; assay type: functional, cell-based
Method in brief: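 CL1-0 cells serum-starved overnight, pretreated with various drug concentrations, then stimulated with TNF-α for 4 h. Lysates (50 µg) resolved by 10% SDS-PAGE, blotted, probed with specific antibodies in TBS pH 7.5/0.05% Tween 20/5% milk, HRP secondaries, chemiluminescent film detection; a representative blot shown.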

CL1-0 [5] = assay: Induction of apoptosis in human CL1-0 cells assessed as PARP1 cleavage by Western blot; assay type: functional, cell-based
CL1-0 [6] = assay: Effect on cyclin E protein expression in human CL1-0 cells at 0.5 ug/mL after 24 hrs by Western blot; assay type: functional, cell-based
Method in brief: (§2)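 CL1-0 cells exposed to rising concentrations for 24 h, or to 0.5 µg/mL over a time course; 50 µg lysate resolved by 10% SDS-PAGE, blotted, probed with cyclin/CDK-inhibitor antibodies in TBS-Tween/5% milk, HRP secondary, chemiluminescent film detection.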

[7] = Cell cycle arrest in human CL1-0 cells assessed as accumulation at S phase after 16 hrs by flow cytometry; assay type: functional, cell-based; method in brief: as §1
[8] = Cell cycle arrest in human CL1-0 cells assessed as accumulation at S phase after 12 hrs by flow cytometry; assay type: functional, cell-based; method in brief: as §1
[9] = Cell cycle arrest in human CL1-0 cells assessed as accumulation at G2/M phase after 6 hrs by flow cytometry; assay type: functional, cell-based; method in brief: as §1
[10] = biological target: T1, Inhibitor of nuclear factor kappa-B kinase subunit alpha (Homo sapiens) (UniProt O15111); assay: Increase in IKKalpha activity in TNF-alpha-stimulated human CL1-0 cells by Western blot; assay type: cell-based
T1 sequence (whole entry): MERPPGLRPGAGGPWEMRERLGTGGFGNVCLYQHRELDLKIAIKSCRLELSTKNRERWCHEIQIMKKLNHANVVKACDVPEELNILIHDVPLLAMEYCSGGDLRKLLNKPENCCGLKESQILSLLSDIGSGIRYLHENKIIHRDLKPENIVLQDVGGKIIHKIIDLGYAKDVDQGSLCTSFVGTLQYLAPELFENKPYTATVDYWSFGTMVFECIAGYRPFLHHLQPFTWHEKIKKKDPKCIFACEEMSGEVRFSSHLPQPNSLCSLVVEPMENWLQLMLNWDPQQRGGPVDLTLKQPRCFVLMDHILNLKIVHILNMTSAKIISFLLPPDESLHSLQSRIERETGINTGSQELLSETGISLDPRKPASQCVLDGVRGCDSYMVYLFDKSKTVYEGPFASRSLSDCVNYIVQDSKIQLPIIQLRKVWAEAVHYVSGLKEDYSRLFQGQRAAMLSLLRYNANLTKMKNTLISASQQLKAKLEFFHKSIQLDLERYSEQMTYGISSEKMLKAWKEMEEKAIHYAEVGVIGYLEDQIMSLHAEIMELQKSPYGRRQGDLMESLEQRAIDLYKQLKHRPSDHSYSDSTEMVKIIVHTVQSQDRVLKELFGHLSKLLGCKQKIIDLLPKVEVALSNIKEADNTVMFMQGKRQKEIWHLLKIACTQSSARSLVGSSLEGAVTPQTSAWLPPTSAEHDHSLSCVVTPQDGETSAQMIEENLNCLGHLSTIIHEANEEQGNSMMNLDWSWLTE
Method in brief: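 CL1-0 (and A549) cells serum-starved overnight, pretreated at various concentrations, then TNF-α stimulated for 4 h; extracts immunoblotted for p-Akt, Akt, IKKα, p-IKKα/β; representative blot shown.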

[11] = Cell cycle arrest in human CL1-0 cells assessed as accumulation at S phase after 6 hrs by flow cytometry; assay type: functional, cell-based; method in brief: as §1
CL1-0 [12] = assay: Growth inhibition of human CL1-0 cells at >0.25 ug/mL; assay type: functional, cell-based
CL1-0 [13] = assay: Effect on p21 protein expression in human CL1-0 cells at 0.5 ug/mL after 24 hrs by Western blot; assay type: functional, cell-based; method in brief: as §2
[14] = Cell cycle arrest in human CL1-0 cells assessed as accumulation at G0/G1 phase after 24 hrs by flow cytometry; assay type: functional, cell-based; method in brief: as §1
[15] = Cell cycle arrest in human CL1-0 cells assessed as accumulation at S phase after 24 hrs by flow cytometry; assay type: functional, cell-based; method in brief: as §1
CL1-0 [16] = assay: Cytotoxicity against human CL1-0 cells assessed as disruption of cell morphology after 48 hrs; assay type: functional, cell-based

Question: Which Activity [1] does the source give for `COc1ccc2c(CN3CCC(CO)CC3)cc3cc4c(cc3c2c1)OCO4` here?
Answer: 27%

Question: And the Activity [2]?
Answer: 33.6%

Question: And the Activity [3]?
Answer: 20.9%

Question: And the Activity (CL1-0 [4])?
Answer: Active

Question: What about the Activity (CL1-0 [5]) of the same molecule?
Answer: Active

Question: What about the Activity (CL1-0 [6]) of the same molecule?
Answer: inactive

Question: And the Activity [7]?
Answer: 34.1%

Question: And the Activity [8]?
Answer: 23.9%

Question: What about the Activity [9] of the same molecule?
Answer: 24.3%

Question: And the Activity [10]?
Answer: Active

Question: And the Activity [11]?
Answer: 15.8%

Question: What about the Activity (CL1-0 [12]) of the same molecule?
Answer: Active

Question: And the Activity (CL1-0 [13])?
Answer: inactive

Question: What about the Activity [14] of the same molecule?
Answer: 16.6%

Question: And the Activity [15]?
Answer: 43.8%

Question: And the Activity (CL1-0 [16])?
Answer: Active
